According to publication PMC2908029 (Current radiopharmaceuticals, 2010):
Where “and” joins values, the source holds several entries; their conditions need not be identical. Equal values may be shown once. Each block holds one compound with its values, some of them ahead of it.

What was measured:
brain 5-HT1A receptors [1] = assay: PET imaging of [11C]S14506 in monkey; type: in vivo, rhesus monkey
human 5-HT1A receptors = details: recombinant Chinese hamster ovary cells, room temperature; cited from earlier work
5-HT1A receptors = details: cited from earlier work
brain 5-HT1A receptors [2] = biological target: T1, brain 5-HT1A receptors (Rattus norvegicus, UniProt P19327); assay: PET imaging of [11C]S14506 in rat; type: in vivo, Sprague-Dawley rat; details: i.v.
T1 sequence (P19327 1-422): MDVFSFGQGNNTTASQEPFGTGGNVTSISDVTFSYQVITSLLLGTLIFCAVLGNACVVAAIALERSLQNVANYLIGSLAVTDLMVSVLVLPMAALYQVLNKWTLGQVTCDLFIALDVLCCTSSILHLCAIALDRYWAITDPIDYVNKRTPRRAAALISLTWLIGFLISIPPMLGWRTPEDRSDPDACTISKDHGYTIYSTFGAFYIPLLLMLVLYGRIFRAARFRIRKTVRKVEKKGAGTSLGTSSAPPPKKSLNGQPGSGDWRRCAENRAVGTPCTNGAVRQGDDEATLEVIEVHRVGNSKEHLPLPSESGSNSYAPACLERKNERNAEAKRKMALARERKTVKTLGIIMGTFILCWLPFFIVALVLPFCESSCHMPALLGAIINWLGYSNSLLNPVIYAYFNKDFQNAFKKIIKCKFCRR

Stability in whole blood = type: in vitro ADME; details: rat whole blood in vitro, 125 min, room temperature
Plasma protein binding = type: in vitro ADME; details: rat plasma
[3] = Distribution between blood components; type: in vitro ADME; details: rat, without hematocrit correction
How it was run: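 [18F]-labelled test compound (0.8 μCi) added to heparinized rat whole blood (from cardiac puncture) in duplicate tubes and incubated at room temperature for 27 min. Blood centrifuged at 1800 × g for 3 min, plasma separated, and all fractions γ-counted. Percent radioactivity in plasma and in cells reported without hematocrit correction.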

[4] = Emergence of radiometabolites in monkey plasma; type: in vivo, rhesus monkey; details: over the PET study
brain 5-HT1A receptors [5] = assay: PET imaging of [18F]S14506 in monkey; type: in vivo, rhesus monkey; details: absence of radioactivity accumulation in skull
[6] = Ex vivo biodistribution and radiometabolite composition of [18F]S14506 in rat; parameters: species or system Sprague-Dawley rat
[7] = Effect of cyclosporin A on rat plasma and brain levels of [18F]S14506; type: in vivo; details: 30 min after administration
[8] = Stability in sodium phosphate buffer; type: physicochemical; details: sodium phosphate buffer (0.15 M), room temperature, 2.5 h

Compound: COc1ccc2cccc(N3CCN(CCNC(=O)c4ccc(F)cc4)CC3)c2c1 [S14506, 1-[2-(4-fluorobenzoylamino)ethyl]-4-(7-methoxynaphthyl)piperazine, reference compound]
- time required for a 50% decrease in cerebellar radioactivity (brain 5-HT1A receptors [1]; monkey, cerebellar time-activity curves (non-specific binding)): > 32 min
- off rate from human 5-HT1A receptors (human 5-HT1A receptors): 0.029 min⁻¹

Compound: COc1ccccc1N1CCN(CCCCn2ncc(=O)n(C)c2=O)CC1 [[^11C]CUMI-101, [O-methyl-^11C]2-(4-(4-(2-methoxyphenyl)piperazin-1-yl)butyl)-4-methyl-1,2,4-triazine-3,5(2H,4H)dione]
- Ki (5-HT1A receptors; read-out: Ki, 5-HT1A receptor affinity): 0.15 nM

Compound: [11CH3]Oc1ccc2cccc(N3CCN(CCNC(=O)c4ccc(F)cc4)CC3)c2c1 [[^11C]S14506]
- peak whole brain radioactivity (brain 5-HT1A receptors [2]; rat pre-treated with cyclosporin A 25 mg/kg): ~ 310 % SUV
- peak whole brain radioactivity (brain 5-HT1A receptors [2]; rat pre-treated with cyclosporin A 50 mg/kg): ~ 350 % SUV
- peak whole brain radioactivity (brain 5-HT1A receptors [2]; rat, baseline, at 2 min): 210 % SUV and ~ 210 % SUV
- peak brain radioactivity (brain 5-HT1A receptors [1]; monkey pre-treated with tariquidar 4 mg/kg, i.v., 30 min before): 240 % SUV and ~ 240 % SUV
- peak whole brain radioactivity (brain 5-HT1A receptors [1]; monkey, baseline, i.v., at 7 min): ~ 170 % SUV
- unchanged radioligand after incubation with whole blood (Stability in whole blood): > 99.5%
- free in plasma (plasma protein binding) (Plasma protein binding): 0.52%
- whole blood distribution to cellular components [3]: 40.9%
- whole blood distribution to plasma [3]: 59.1%
- maximal share of the second (minor) radiometabolite in plasma radioactivity [4]: ≤ 3.1%

- radiodefluorination (brain 5-HT1A receptors [5]): not radiodefluorinated
- free in plasma (plasma protein binding) (Plasma protein binding): 0.61%
- whole blood distribution to cellular components [3]: 25.8%
- whole blood distribution to plasma [3]: 74.2%
- Composition (%) of radioactivity, Cerebellum ([6]; 30 min after administration of [18F]S14506, n = 1 rat): 93.9%
- Composition (%) of radioactivity, Remainder of brain ([6]; 30 min after administration of [18F]S14506, n = 2 rats): 97.2 ± 0.20%
- Composition (%) of radioactivity, Plasma ([6]; 30 min after administration of [18F]S14506, n = 3 rats (mean ± SD)): 38.6 ± 0.17%
- [18F]S14506 concentration (%SUV), Remainder of brain ([7]; Control): 141 %SUV
- [18F]S14506 concentration (%SUV), Remainder of brain ([7]; Cyclosporin A treated (50 mg/kg, i.v.)): 211 %SUV
- stability to incubation in buffer [8]: stable
Compound: COc1ccc2cccc(N3CCN(CCNC(=O)c4ccc([18F])cc4)CC3)c2c1 [[^18F]S14506]

Compound: WAY-100635
- Kd (5-HT1A receptors; read-out: Kd, 5-HT1A receptor affinity): 0.1 nM
